Measurements taken from ChEMBL document CHEMBL1144782, “Isoindolo[2,1-a]quinoxaline derivatives, novel potent antitumor agents with dual inhibition of tubulin polymerization and topoisomerase I” (2008).

Legend:
NCI-H226 = assay: Antitumor activity against human NCI-H226 cells; type: functional
Method in brief: (§1)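 Run by the NCI in its in vitro disease-oriented screen of about 60 human tumour cell lines. For each line it reports pGI50 (50% net growth inhibition), pTGI (total growth inhibition) and pLC50 (50% net cell death), each as –log molar concentration. Where an effect was not reached within the tested range, the highest tested concentration was used.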

[1] = Antitumor activity against human NCI-H322 cells; type: functional; method in brief: as §1
NCI-H460 = assay: Antitumor activity against human NCI-H460 cells; type: functional; method in brief: as §1
NCI-H522 = assay: Antitumor activity against human NCI-H522 cells; type: functional; method in brief: as §1
HT-29 = assay: Antitumor activity against human HT29 cells; type: functional; method in brief: as §1
SW-620 = assay: Antitumor activity against human SW620 cells; type: functional
Method in brief: (§2)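 NCI 60-cell-line screen. Parameters were GI50 (50% net growth inhibition), TGI and LC50, each reported as –log molar concentration. Where an effect was not reached within the tested range, the highest tested concentration was used in the calculation.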

SF-268 [2] = assay: Antitumor activity against human SF268 cells; type: functional; method in brief: as §1
SF-295 = assay: Antitumor activity against human SF295 cells; type: functional; method in brief: as §1
SF-539 = assay: Antitumor activity against human SF539 cells; type: functional; method in brief: as §1
SNB-19 = assay: Antitumor activity against human SNB19 cells; type: functional; method in brief: as §1
SNB-75 = assay: Antitumor activity against human SNB75 cells; type: functional; conditions: Homo sapiens, SNB-75; method in brief: as §1
SK-MEL-2 = assay: Antitumor activity against human SKMEL2 cells; type: functional; method in brief: as §1
SK-MEL-28 = assay: Antitumor activity against human SKMEL28 cells; type: functional; method in brief: as §1
UACC-257 = assay: Antitumor activity against human UACC257 cells; type: functional; method in brief: as §2
UACC-62 = assay: Antitumor activity against human UACC62 cells; type: functional; method in brief: as §2
IGROV-1 = assay: Antitumor activity against human IGROV1 cells; type: functional; method in brief: as §1
OVCAR-3 = assay: Antitumor activity against human OVCAR-3 cells; type: functional; method in brief: as §1
OVCAR-4 = assay: Antitumor activity against human OVCAR4 cells; type: functional; method in brief: as §1
OVCAR-5 = assay: Antitumor activity against human OVCAR5 cells; type: functional; method in brief: as §1
OVCAR-8 = assay: Antitumor activity against human OVCAR8 cells; type: functional; method in brief: as §1
SK-OV-3 = assay: Antitumor activity against human SKOV3 cells; type: functional; method in brief: as §1
786-0 = assay: Antitumor activity against human 786-0 cells; type: functional; method in brief: as §1
A498 = assay: Antitumor activity against human A498 cells; type: functional; method in brief: as §1
ACHN = assay: Antitumor activity against human ACHN cells; type: functional; method in brief: as §1
CAKI-1 = assay: Antitumor activity against human CAKI1 cells; type: functional; method in brief: as §1
RXF 393 = assay: Antitumor activity against human RXF393 cells; type: functional; method in brief: as §1
Tubulin (Sus scrofa) = Tubulin (Sus scrofa) (UniProt P02554+P02550); assay: Inhibition of pig brain tubulin polymerization
SF-268 [3] = assay: Cell viability against human SF268 cells at 10 uM; type: functional
CCRF-CEM [4] = assay: Antitumor activity against human CCRF-CEM cells; type: functional; method in brief: as §1
RPMI-8226 = assay: Antitumor activity against human RPMI8226 cells; type: functional; method in brief: as §1
A549 = assay: Antitumor activity against human A549 cells; type: functional; method in brief: as §1
HOP-62 = assay: Antitumor activity against human HOP62 cells; type: functional; method in brief: as §1
SN12C = assay: Antitumor activity against human SN12C cells; type: functional; method in brief: as §1
TK-10 = assay: Antitumor activity against human TK10 cells; type: functional; method in brief: as §2
MCF7 [5] = assay: Antitumor activity against human MCF7 cells; type: functional; method in brief: as §1
[6] = Antitumor activity against human […] cells; type: functional; method in brief: as §1
Hs-578T = assay: Antitumor activity against human HS578T cells; type: functional; method in brief: as §1
MCF7 [7] = assay: Growth inhibition of human MCF7 cells after 72 hrs by MTT assay; type: functional; conditions: MCF7, 72 h
Method in brief: (§3)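 Growth inhibition by MTT after 72 h incubation. Resistant sublines: LoVoDoxo and MCF-7 MDR were kept in 0.1 µg/mL doxorubicin; CEMVbl-100 was selected against vinblastine. GI50 given as mean ± SEM of three independent experiments. Resistance index is resistant-line GI50 over parental GI50.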

MCF7 [8] = assay: Growth inhibition of human multidrug-resistant MCF7 cells after 72 hrs by MTT assay; type: functional; conditions: MCF7, 72 h; method in brief: as §3
MCF7 [9] = assay: Resistance index, Ratio of GI50 for human multidrug-resistant MCF7 cells to GI50 for human MCF7 cells; type: functional; method in brief: as §3
CCRF-CEM [10] = assay: Resistance index, Ratio of GI50 for human vinblastine-resistant CEM cells to GI50 for human CEM cells; type: functional
[11] = read-out: Log LC50 (the source's name) (converted)

Chain of Tubulin (Sus scrofa) (P02550 whole entry, looked up): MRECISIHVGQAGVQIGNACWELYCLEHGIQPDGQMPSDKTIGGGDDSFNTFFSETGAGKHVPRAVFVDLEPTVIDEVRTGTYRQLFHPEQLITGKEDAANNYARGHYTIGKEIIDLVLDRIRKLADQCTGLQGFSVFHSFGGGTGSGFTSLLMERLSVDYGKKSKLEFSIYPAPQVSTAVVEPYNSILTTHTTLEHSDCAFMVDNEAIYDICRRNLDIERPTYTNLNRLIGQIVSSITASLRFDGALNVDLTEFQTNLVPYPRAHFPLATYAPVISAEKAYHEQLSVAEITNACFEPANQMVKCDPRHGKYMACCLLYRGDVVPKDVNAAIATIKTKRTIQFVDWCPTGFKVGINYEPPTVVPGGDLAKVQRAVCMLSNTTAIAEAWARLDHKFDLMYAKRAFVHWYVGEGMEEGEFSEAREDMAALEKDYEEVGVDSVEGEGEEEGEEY
Chain of Tubulin (Sus scrofa) (P02554 whole entry, looked up): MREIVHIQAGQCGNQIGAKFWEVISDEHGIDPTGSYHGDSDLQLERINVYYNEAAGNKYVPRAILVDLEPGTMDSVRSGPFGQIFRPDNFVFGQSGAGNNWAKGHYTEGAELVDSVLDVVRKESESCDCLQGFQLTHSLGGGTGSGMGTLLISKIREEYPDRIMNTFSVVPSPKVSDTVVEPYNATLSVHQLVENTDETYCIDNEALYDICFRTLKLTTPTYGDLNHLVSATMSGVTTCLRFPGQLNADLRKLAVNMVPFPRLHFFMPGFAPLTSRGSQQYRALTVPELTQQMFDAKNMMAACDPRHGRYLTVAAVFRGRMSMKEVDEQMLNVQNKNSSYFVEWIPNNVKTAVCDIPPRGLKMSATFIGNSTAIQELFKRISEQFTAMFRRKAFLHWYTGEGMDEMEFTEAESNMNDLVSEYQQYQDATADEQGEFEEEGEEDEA

Molecule Cc1cc2[nH]c(=O)c3c4ccccc4cn3c2cc1C has a GI50 (NCI-H226) of 15.1 µM, an LC50 (50% net cell kill) (NCI-H226) of 89.1 µM and a TGI (NCI-H226; read-out: pTGI (converted)) of 36.3 µM. For the same molecule, the GI50 [1] was 16.6 µM, the LC50 (50% net cell death) [1] was 55 µM and the TGI ([1]; read-out: pTGI (converted)) was 30.2 µM. For the same molecule, the GI50 (NCI-H460) was 4.47 µM, the CC50 (NCI-H460; [11]) was 63.1 µM and the TGI (NCI-H460; read-out: pTGI (converted)) was 20.4 µM. The GI50 (NCI-H522) was 14.5 µM, the CC50 (NCI-H522; [11]) was 66.1 µM and the TGI (NCI-H522; read-out: pTGI (converted)) was 30.9 µM. The GI50 (HT-29) was 6.03 µM, the LC50 (HT-29) was over 100 µM and the TGI (HT-29; read-out: pTGI (converted)) was over 100 µM. For the same molecule, the GI50 (SW-620) was 3.8 µM, the CC50 (SW-620; [11]) was over 100 µM and the TGI (SW-620; read-out: pTGI (converted)) was 33.1 µM. It also gave a GI50 (SF-268 [2]) of 15.5 µM, a CC50 (SF-268 [2]; [11]) of 69.2 µM and a TGI (SF-268 [2]; read-out: pTGI (converted)) of 32.4 µM. It also gave a GI50 (SF-295) of 12.3 µM, a CC50 (SF-295; [11]) of 66.1 µM and a TGI (SF-295; read-out: pTGI (converted)) of 28.2 µM. For the same molecule, the GI50 (SF-539) was 11.2 µM, the LC50 (50% net cell kill) (SF-539) was 64.6 µM and the TGI (SF-539; read-out: pTGI (converted)) was 26.9 µM. For the same molecule, the GI50 (SNB-19) was 16.2 µM, the CC50 (SNB-19; [11]) was 83.2 µM and the TGI (SNB-19; read-out: pTGI (converted)) was 36.3 µM. The GI50 (SNB-75) was 15.5 µM, the LC50 (SNB-75) was 58.9 µM and the TGI (SNB-75; read-out: pTGI (converted)) was 30.2 µM. It also gave a GI50 (SK-MEL-2) of 18.2 µM, an LC50 (SK-MEL-2) of 66.1 µM and a TGI (SK-MEL-2; read-out: pTGI (converted)) of 34.7 µM. For the same molecule, the GI50 (SK-MEL-28) was 14.8 µM, the CC50 (SK-MEL-28; [11]) was 83.2 µM and the TGI (SK-MEL-28; read-out: pTGI (converted)) was 35.5 µM. For the same molecule, the GI50 (UACC-257) was 20.4 µM, the LC50 (UACC-257) was 63.1 µM and the TGI (UACC-257; read-out: pTGI (converted)) was 35.5 µM. It also gave a GI50 (UACC-62) of 16.6 µM, an LC50 (UACC-62) of 60.3 µM and a TGI (UACC-62; read-out: pTGI (converted)) of 31.6 µM. The GI50 (IGROV-1) was 12.3 µM, the CC50 (IGROV-1; [11]) was 57.5 µM and the TGI (IGROV-1; read-out: pTGI (converted)) was 26.9 µM. It also gave a GI50 (OVCAR-3) of 13.8 µM, an LC50 (50% net cell death) (OVCAR-3) of 57.5 µM and a TGI (OVCAR-3; read-out: pTGI (converted)) of 28.2 µM. The GI50 (OVCAR-4) was 13.5 µM, the LC50 (50% net cell kill) (OVCAR-4) was 56.2 µM and the TGI (OVCAR-4; read-out: pTGI (converted)) was 27.5 µM. The GI50 (OVCAR-5) was 13.8 µM, the LC50 (50% net cell death) (OVCAR-5) was 55 µM and the TGI (OVCAR-5; read-out: pTGI (converted)) was 27.5 µM. It also gave a GI50 (OVCAR-8) of 7.08 µM, an LC50 (50% net cell death) (OVCAR-8) of 81.3 µM and a TGI (OVCAR-8; read-out: pTGI (converted)) of 25.7 µM. It also gave a GI50 (SK-OV-3) of 18.2 µM, an LC50 (50% net cell kill) (SK-OV-3) of 64.6 µM and a TGI (SK-OV-3; read-out: pTGI (converted)) of 34.7 µM. The GI50 (786-0) was 10.7 µM, the CC50 (786-0; [11]) was 47.9 µM and the TGI (786-0; read-out: pTGI (converted)) was 22.9 µM. It also gave a GI50 (A498) of 21.4 µM, a CC50 (A498; [11]) of 72.4 µM and a TGI (A498; read-out: pTGI (converted)) of 39.8 µM. It also gave a GI50 (ACHN) of 10.2 µM, an LC50 (50% net cell kill) (ACHN) of 53.7 µM and a TGI (ACHN; read-out: pTGI (converted)) of 23.4 µM. For the same molecule, the GI50 (CAKI-1) was 5.37 µM, the LC50 (CAKI-1) was 49 µM and the TGI (CAKI-1; read-out: pTGI (converted)) was 17.8 µM. It also gave a GI50 (RXF 393) of 12 µM, a CC50 (RXF 393; [11]) of 63.1 µM and a TGI (RXF 393; read-out: pTGI (converted)) of 27.5 µM. For the same molecule, the Activity (Tubulin (Sus scrofa)) was over 10 µM, the Activity (SF-268 [3]) was 0% and the GI50 (CCRF-CEM [4]) was 10 µM. The LC50 (CCRF-CEM [4]) was 97.7 µM, the TGI (CCRF-CEM [4]; read-out: pTGI (converted)) was 30.9 µM and the GI50 (RPMI-8226) was 6.76 µM. It also gave a CC50 (RPMI-8226; [11]) of over 100 µM, a TGI (RPMI-8226; read-out: pTGI (converted)) of 29.5 µM and a GI50 (A549) of 14.8 µM. It also gave a CC50 (A549; [11]) of 95.5 µM, a TGI (A549; read-out: pTGI (converted)) of 38 µM and a GI50 (HOP-62) of 2.69 µM. For the same molecule, the LC50 (50% net cell death) (HOP-62) was 28.8 µM, the TGI (HOP-62; read-out: pTGI (converted)) was 8.13 µM and the GI50 (SN12C) was 6.03 µM. For the same molecule, the LC50 (SN12C) was 56.2 µM, the TGI (SN12C; read-out: pTGI (converted)) was 20.4 µM and the GI50 (TK-10) was 20 µM. It also gave a CC50 (TK-10; [11]) of 58.9 µM, a TGI (TK-10; read-out: pTGI (converted)) of 33.9 µM and a GI50 (MCF7 [5]) of 11.7 µM. It also gave an LC50 (50% net cell kill) (MCF7 [5]) of over 100 µM, a TGI (MCF7 [5]; read-out: pTGI (converted)) of over 100 µM and a GI50 [6] of 8.32 µM. The LC50 [6] was 60.3 µM, the TGI ([6]; read-out: pTGI (converted)) was 23.4 µM and the GI50 (Hs-578T) was 25.1 µM. For the same molecule, the CC50 (Hs-578T; [11]) was over 100 µM, the TGI (Hs-578T; read-out: pTGI (converted)) was 60.3 µM and the GI50 (MCF7 [7]) was 5.1 µM. It also gave a GI50 (MCF7 [8]) of 9.2 µM, a RatioGI50 (MCF7 [9]) of 1.8 and a RatioGI50 (CCRF-CEM [10]) of 0.97.
